Assay outcomes as filed in PubChem.
Rows were chosen to be rich in hits. Some 12% of all compounds tested hit in one or more screens of this group.
PKD1 kinase inh: blocks activity of human protein kinase D1; inhibition, % (test concentration not listed); 0.056% of 200,000 active; PKD1 kinase fluorescence polarization assay; AID 797; Q15139
Wee1 stabilizer: blocks degradation of human Wee1 kinase; P30291; HeLa Luc-Wee1K328M stability, luciferase luminescence; 100% = proteasome inhibitor MG132 effect; reporter increase, % at 5 µM; 1.2% of 220,000 active;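 active means activation above the mean of all tested compounds plus 3 SD, set per screening run, cut at about 8.8% in these data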;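 further: cells exposed to compound for 20 h before luminescence read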
Target sequence (P30291 whole entry K328M): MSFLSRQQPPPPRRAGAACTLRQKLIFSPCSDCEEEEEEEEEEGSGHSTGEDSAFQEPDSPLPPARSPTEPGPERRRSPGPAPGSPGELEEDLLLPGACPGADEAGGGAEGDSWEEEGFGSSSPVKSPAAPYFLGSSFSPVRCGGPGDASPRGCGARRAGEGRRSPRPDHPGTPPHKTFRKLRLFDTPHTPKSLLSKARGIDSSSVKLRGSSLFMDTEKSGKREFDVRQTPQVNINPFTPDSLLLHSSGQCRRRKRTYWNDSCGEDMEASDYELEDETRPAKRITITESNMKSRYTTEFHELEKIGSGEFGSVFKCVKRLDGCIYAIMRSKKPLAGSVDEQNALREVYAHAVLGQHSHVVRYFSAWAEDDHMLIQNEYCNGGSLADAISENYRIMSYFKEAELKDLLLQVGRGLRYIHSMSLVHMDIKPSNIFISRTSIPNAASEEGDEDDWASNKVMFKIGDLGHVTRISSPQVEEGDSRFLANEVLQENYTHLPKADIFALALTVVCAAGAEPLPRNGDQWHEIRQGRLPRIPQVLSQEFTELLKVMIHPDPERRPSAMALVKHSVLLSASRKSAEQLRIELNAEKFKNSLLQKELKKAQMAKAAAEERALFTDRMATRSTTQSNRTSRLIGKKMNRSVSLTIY
Rad51 HR inh: Rad51 (human) homologous recombination inhibition. inhibition, % at 10 µM. 0.085% of 200,000 active. Q06609. hRad51 DNA strand exchange, fluorescence dequenching;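 active means inhibition above 40% at the single screening dose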
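Material: human Rad51–ssDNA filaments; Probe or stimulus: labelled 47-mer dsDNA for strand exchange; Doses: single 10 µM dose; Incubation: 37 °C 15-min filament assembly, 30-min compound preincubation, 15-min exchange; Technique: FRET fluorescence dequenching, excitation 485 nm, emission 520 nm; Measure: Fluorescence-based percent inhibition, control- and blank-normalised; Benchmarks: plate control and blank wells.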
L major viab: Leishmania major promastigote growth inhibition; Leishmania major promastigotes, resazurin fluorescence viability; inhibition, % at 10 µM; 9% of 200,000 active; AID 1063;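 further: promastigotes grown with compound for 44 hours at 28 °C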
Arbovirus anti: blocks arbovirus infection | arbovirus infection cell-based antiviral screen | 0.37% of 200,000 active | inhibition, % at 10 µM | AID 1251; in the data active means inhibition above about 30%
CHOP inh: CHOP inhibition in unfolded protein response; inhibition, % at 10 µM; CHO-K1 CHOP-promoter luciferase, tunicamycin-induced, 15-18 h; 3.8% of 220,000 active;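 active means compounds that reduced the stress-induced luciferase reporter signal by more than about 70% of percent inhibition, limit read from the data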
L major 1uM: inhibitors of Leishmania major promastigote growth, repeat at 1 uM. inhibition, % at 1 µM. 13% of 1,100 active. L. major promastigote growth, resazurin fluorescence, 48 h. shares compounds with L major viab. AID 1258;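 active means inhibition above about 50% in both repeat tests, limit read from the data; inconclusive means one repeat under the set limit, the other over it; inactive means both repeats under the set limit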
Hits are given with their value; . = inactive; ? = inconclusive; / = not tested or not shown. Unless noted, no stated cut-off is given here; in the data, active means inhibition above about 50%; inactive means the rest.

SMILES	PKD1 kinase inh	Wee1 stabilizer	Rad51 HR inh	L major viab	Arbovirus anti	CHOP inh	L major 1uM
COc1ccc(C(=O)C2CCCN(Cc3cn[nH]c3-c3ccccc3)C2)cc1OC (stereo unspecified)	.	.	.	.	.	.	/
CCCCC(CC)C(=O)NCC(C)NC(=O)C(CC)CCCC (stereo unspecified)	.	.	.	61.4	.	.	.
COC(=O)c1ccc(COc2ccc(C3C4=C(CCCC4=O)Nc4onc(C)c43)cc2)cc1 (stereo unspecified)	.	.	.	100	.	.	55
O=C(NCCc1c[nH]c2ccccc12)C(=O)NCC(c1ccco1)N1CCN(c2ccc(F)cc2)CC1 (stereo unspecified)	.	.	/	.	.	.	/
CCn1c(SCC(=O)N2CCOCC2)nc2oc3c(Cl)cc(Cl)cc3c(=O)c2c1=O	.	.	.	72.2	.	.	.
CC[C@H](C)C(=O)O[C@H]1CCC=C2C=C[C@H](C)[C@H](CC[C@@H]3C[C@@H](O)CC(=O)O3)[C@H]21	.	.	.	76.5	.	.	.
CCN(CC)S(=O)(=O)c1ccc(N2CCCC2)c(C(=O)OCC(=O)Nc2cc(C)on2)c1	/	.	.	/	/	.	/
NC(=S)Nn1c(CCC(=O)O)ccc1-c1ccccc1	.	.	.	65.9	.	.	.
O=C(/C=C/c1c(F)cccc1Cl)Nc1ccncc1	.	.	.	.	.	.	/
COc1ccc(C(=O)CSc2nnnn2Cc2ccccc2)cc1	.	.	.	.	.	.	/
C(=N\N1CCOCC1)/c1nc(-c2ccccc2)n2ccccc12	.	.	.	.	.	.	/
CCc1ccc(C(=O)NNc2ccccc2F)cc1	/	.	.	/	/	.	/
CCC(C)(C)n1nnnc1C(c1cccs1)N1CCCCC1 (stereo unspecified)	.	.	.	.	.	.	/
Cc1ccc(C(O)(COC(=O)C(C)C)COC(=O)C(C)C)c(O)c1	.	.	.	60.5	.	.	.
Cc1cc2nc3c(nc2cc1C)C1(C(=O)N(C)C)CCC3(C)C1(C)C (stereo unspecified)	.	.	.	93.6	.	.	.
CCOC(=O)c1c2c(n(C)c1C)C(=O)C(=O)c1ccc(Br)cc1-2	.	.	.	100	/	/	98
COc1ccccc1/C=C/CN1CCCC(CO)(Cc2cccc(Cl)c2)C1 (stereo unspecified)	.	.	/	82.3	.	.	.
CCCc1nc2ccc(NC(=O)c3cccs3)cc2c(=O)n1Cc1ccc(Cl)cc1	.	.	/	72.4	.	.	.
S=c1[nH]nc(-c2n[nH]c3c2CCC3)n1/N=C/C=C/c1ccccc1	/	.	.	/	/	.	/
COc1ccc(C(=O)NCCc2nnc3ccc(SCC(=O)Nc4cc(C)on4)nn23)cc1	.	.	.	.	.	.	/
CCOC(=O)c1cc2sc(C)cc2n1CC(=O)Nc1ccc2c(c1)OCCO2	.	.	.	.	.	.	/
Cc1cc(SCC(=O)c2ccc(O)c(O)c2)n2nc(C)c(-c3ccccc3)c2n1	/	.	/	/	/	.	/
CCOC(=O)c1ccc2ncc(C(=O)OCC)c(NCc3ccco3)c2c1	.	.	.	56.9	.	.	.
CC(C)c1ccc(/C=C/c2ccc(=O)n(C)n2)cc1	.	.	.	.	.	.	/
Cc1ccc(OCCCCn2ccnc2)c(Cl)c1	.	.	.	98.3	.	.	73.8
SMILES	PKD1 kinase inh	Wee1 stabilizer	Rad51 HR inh	L major viab	Arbovirus anti	CHOP inh	L major 1uM
FC(F)(F)c1nc(-c2ccncc2)ncc1-c1nnnn1-c1ccccc1	.	.	.	61	.	.	.
O=C(Nc1ccon1)c1ccc(S(=O)(=O)N2CCOCC2)cc1	.	.	/	.	.	.	/
COc1ccc(C(=O)NC(=S)NNC(=O)c2cnccn2)cc1	.	.	/	100	.	.	.
Nc1c(-c2ccccc2)c(CN2CCOCC2)nn1-c1ccc(C(=O)O)cc1	.	.	.	66	.	.	.
O=C(CN1CCCCC1)N1CCCc2c1c(=O)oc1ccc(OCc3ccccc3)cc21	.	.	.	67	.	.	.
COc1ccc(NC(=O)c2cc3n(n2)C(C(F)(F)F)CC(c2ccco2)N3)cc1 (stereo unspecified)	.	.	.	.	.	.	/
O=c1cc(O)nc(SCc2ccccc2)n1-c1ccc(Cl)cc1	.	.	.	.	.	.	/
CCn1c2ccccc2c2nn(C)c(=N)nc21	.	.	.	96	.	.	.
CC(C)NC(=O)CC(=O)NN=C1CCCCC1	.	.	.	.	.	.	/
Cc1c(Cl)cnc(NC(=O)COC(=O)c2cccc(S(=O)(=O)N3c4ccccc4CC3C)c2)c1Cl (stereo unspecified)	.	.	.	.	.	.	/
CCOC(=O)c1cnc2ccc(C(=O)OC)cc2c1Nc1ccc(C(=O)O)cc1	.	.	.	.	.	.	/
ClCc1nnc(-c2ccccc2)o1	.	.	.	101	.	.	.
Cc1ccc(Cl)cc1NC(=O)COC(=O)c1ccc(N2CCCC2)c([N+](=O)[O-])c1	.	.	.	.	.	.	/
O=C(Nc1ccc2c(c1)OCO2)C1CCN(C(=O)c2ccc(Cl)cc2)CC1	.	.	.	.	.	.	/
CCOC(=O)C1=Nc2ccccc2C1=[N+]=[N-]	.	.	.	79	45	.	.
CC(/C=N/NC(=O)c1cc(-c2ccncc2)nc2ccccc12)=C\c1ccco1	.	.	/	89	.	.	.
Cn1c(=O)c2c(nc(NC3CCCCC3)n2Cc2ccccc2)n(C)c1=O	.	.	.	.	.	.	/
CCSC1=NCCN1C(=O)C(C)(C)Oc1ccc(Cl)cc1	.	.	.	64.6	.	.	.
CC(=O)Nc1cccc(-c2nc3ccccc3s2)c1	.	.	.	.	.	.	/
CCc1nc2ccccc2c2nc3ccccc3n12	.	.	.	86.8	.	.	.
COCCn1c(Cc2cccn2C)nnc1SCC(=O)NCc1ccc2c(c1)OCO2	.	.	/	.	.	.	/
O=C(/C=C1\NC2(CCCC2)Cc2ccccc21)N1CCOCC1	.	.	.	88	.	.	.
CCc1ccc(/C=C2\CN(CC)Cc3c2nc2ccccc2c3C(=O)O)cc1	.	.	.	53.9	.	.	.
CC(C)C[C@H](NC(=O)c1ccc(OC2CCN(C(=O)C3CC3)CC2)cc1)C(N)=O	.	.	.	.	.	.	/
COc1ccc2c(c1)OCC1=C2CCC2(C)C(=O)CC=C12 (stereo unspecified)	.	.	/	51.8	.	.	.
SMILES	PKD1 kinase inh	Wee1 stabilizer	Rad51 HR inh	L major viab	Arbovirus anti	CHOP inh	L major 1uM
CCc1ccc(N(C(=O)Cc2cccs2)C(C(=O)NC2CCCCC2)c2cn(C)nc2C)cc1 (stereo unspecified)	.	.	.	.	.	.	/
COCCCNC(=S)N1CCC(NC(=O)c2ccco2)CC1	.	.	/	.	.	.	/
CN(c1ccccc1)c1ccc(/C=C(\C#N)c2nnc3n2CCCCC3)cc1[N+](=O)[O-]	.	.	.	56.0	.	.	.
C[n+]1nc(Nc2ccccc2)sc1-c1ccc(C(=O)O)cc1	/	/	/	/	/	.	/
CC(C)(C)c1ccc(OCCNC(=O)c2ncn[nH]2)cc1	.	.	.	70	.	.	.
Cc1ccc(C2CC(=O)c3cnn(-c4nc(C)cc(C)n4)c3C2)cc1 (stereo unspecified)	.	.	/	74.8	35.6	.	.
O=C(OCc1ccccc1)c1cn(-c2ccccc2)nc1-c1ccncc1	.	.	.	68.6	.	.	.
